Rows were chosen to be rich in hits. Some 2.3% of all compounds tested hit in one or more screens of this group.
CHT inh: human CHT choline transport inhibition; Q9GZV3; B-score at 10 µM; CHT-expressing cells, membrane potential dye, choline response; active compounds read low; 310,000 tested, 0.86% active;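 active means B-score over 3 SD under the library average, and starting fluorescence ratio not unusually high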;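 further: choline stimulus applied at its EC90 after an EC20 pre-addition; B-score computed on integrated fluorescence ratio after choline addition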
COUP-TFII inh: inhibitors of human COUP-TFII (NR2F2); HEK293T NGFI-A luciferase reporter, luminescence; inhibition, % at 8.6 µM; 370,000 tested, 0.7% active;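 active means inhibition above a per-plate cutoff, mean inhibition of test wells between control levels plus 3 SD, cut at about 38% in these data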;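 further: cells cotransfected with COUP-TFII expression vector driving the NGFI-A reporter; 0% = median of COUP-TF2 test wells and 100% = reporter-only cells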
Target sequence (P24468 whole entry, looked up): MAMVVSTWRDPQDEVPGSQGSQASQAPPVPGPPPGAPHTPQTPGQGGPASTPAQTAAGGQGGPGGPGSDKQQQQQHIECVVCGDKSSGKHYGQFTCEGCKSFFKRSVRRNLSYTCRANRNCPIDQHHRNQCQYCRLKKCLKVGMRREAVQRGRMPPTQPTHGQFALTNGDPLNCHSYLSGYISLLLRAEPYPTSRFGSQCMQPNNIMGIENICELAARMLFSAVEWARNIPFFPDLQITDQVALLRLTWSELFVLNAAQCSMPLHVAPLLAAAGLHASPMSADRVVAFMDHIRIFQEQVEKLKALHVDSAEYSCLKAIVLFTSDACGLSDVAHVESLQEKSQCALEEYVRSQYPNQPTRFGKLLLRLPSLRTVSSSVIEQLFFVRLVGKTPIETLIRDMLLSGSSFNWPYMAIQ
CHT allo act: human CHT allosteric activation; CHT-expressing cells, membrane potential dye, choline EC20; active compounds read high; LV-AA mutant CHT in HEK293 cells; B-score at 10 µM; 310,000 tested, 0.49% active;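 active means initial fluorescence not abnormally high and integrated response B-score, plate-corrected, over 3 SD above library mean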
NR2E3 ag-1: human photoreceptor-specific nuclear receptor agonism; inhibition of corepressor binding, % at 3.98 µM; 360,000 tested, 0.35% active; CHO-S Gal4-NCOR/VP16-NR2E3 two-hybrid, luciferase;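 active means inhibition above the mean of all tested compounds plus 3 SD, cut at about 70% in these data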;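 further: 0% = DMSO with NR2E3 transfected cells and 100% = cells lacking NR2E3 construct; higher means lower luciferase signal from less NR2E3 corepressor binding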
NR2E3 ag-2: NR2E3 (human) agonism; 320,000 tested, 0.12% active; GST-NR2E3/biotin-RetCOR TR-FRET, 1536-well; AID 2300; Q9Y5X4; inhibition of corepressor binding, % at 4.78 µM;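 active means percent inhibition above the cutoff of mean plus 3 SD of all tested compounds, set per screening campaign, cut at about 20% in these data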;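 further: 0% = DMSO wells and 100% = biotin wells as full block of FRET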
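System: GST-tagged NR2E3 plus biotinylated RetCOR corepressor; Buffer or medium: pH 7.5 Tris-based buffer; Probe or stimulus: RetCOR corepressor, biotinylated, 7 nM; Doses: compound at 4.8 µM, single dose; Schedule: 5 h incubation at 4 °C; Technique: time-resolved FRET; Evaluation: percent inhibition of TR-FRET ratio; Replication: one well per compound, singlicate testing.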
GalR3 antagonist: antagonists of human GalR3 | O60755 | HEK293 GalR3-CNG cAMP membrane potential fluorescence; galR3 body fused to GalR1 C-terminus | inhibition, % at 3 µM | 360,000 tested, 0.44% active;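 active means inhibition above the screen-wide average plus 3 SD, cut at about 13% in these data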;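 further: forskolin and galanin both at EC90 stimulate the cells; cAMP rise reported by CNG channel membrane potential dye signal; 0% = forskolin plus galanin with DMSO and 100% = forskolin alone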
Target sequence (O60755 1-299 limits assumed): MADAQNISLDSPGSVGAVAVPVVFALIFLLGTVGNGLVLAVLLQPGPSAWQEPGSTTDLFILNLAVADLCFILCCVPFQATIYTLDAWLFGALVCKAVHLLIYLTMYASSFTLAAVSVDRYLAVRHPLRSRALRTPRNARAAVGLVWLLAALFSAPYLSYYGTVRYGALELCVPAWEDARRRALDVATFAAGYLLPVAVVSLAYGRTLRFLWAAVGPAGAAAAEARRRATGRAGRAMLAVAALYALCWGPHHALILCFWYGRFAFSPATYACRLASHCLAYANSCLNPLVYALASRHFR
NR2E3 ag conf: confirmation of human NR2E3 agonists; shares compounds with NR2E3 ag-1; CHO-S mammalian two-hybrid NR2E3-NCOR, luciferase luminescence; inhibition, % at 3.98 µM; 2,300 tested, 51% active; AID 624378;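 active means average inhibition above a cutoff equal to the mean inhibition of all tested compounds plus one SD, cut at about 70% in these data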;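 further: 0% = DMSO in NR2E3 cells and 100% = DMSO in cells lacking NR2E3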
GAL4-VP16 luc: reduces GAL4-VP16 reporter signal in NR2E3 counterscreen | shares compounds with NR2E3 ag-1 | 2,300 tested, 29% active | CHO-S GAL4-VP16 luciferase reporter, luminescence | inhibition, % at 3.98 µM;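 active means mean inhibition above a cutoff equal to the average over all tested compounds plus one standard deviation, cut at about 70% in these data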;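 further: luciferase from a UAS reporter driven by GAL4-VP16 transactivation; 0% = DMSO with VP16-transfected cells and 100% = DMSO with cells lacking VP16; higher means less reporter light so more repression of VP16 activity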
Numbers without * were called inactive; i = inactive; . = no result given.

SMILES	CHT inh	COUP-TFII inh	CHT allo act	NR2E3 ag-1	NR2E3 ag-2	GalR3 antagonist	NR2E3 ag conf	GAL4-VP16 luc
COC(=O)C1CCCN(C(=O)C2CCN(S(=O)(=O)c3cccc4cccnc34)CC2)C1 (stereo not given)	.	-43	.	.	.	.	.	.
O=C(CCNS(=O)(=O)c1ccc(OC(F)(F)F)cc1)N1CCCC1	.	9	.	-24	.	1	.	.
CCCCCCCCSC1=CC(=O)C(OC)=C(OC)C1=O	.	7	.	59	.	-3	93*	68
Cn1c(=O)cc(OCC(=O)N2CCN(c3ccccc3Cl)CC2)c2ccccc21	.	-12	.	.	.	.	.	.
COc1cccc(-c2nnc3n2N=C(c2ccc(Cl)cc2)CS3)c1	.	18	.	.	.	.	.	.
O=c1c(/C=N/OCc2ccc(Cl)cc2Cl)c[nH]n1-c1cccc(Cl)n1	i	0	i	62	4	3	98*	64
Cc1ccc(CNCC(O)(c2ccccc2)c2ccccc2)cc1	i	0	i	-11	-1	-9	.	.
COc1ccc(NS(=O)(=O)c2ccc3c(c2)Cc2ccccc2-3)cn1	i	16	i	85*	1	-4	93*	77*
Cc1nc2ccc(S(=O)(=O)NCC(=O)NCc3ccc(F)cc3)cc2s1	.	-8	.	.	.	.	.	.
Clc1ccccc1C(c1ccccc1)(c1ccccc1)n1ccnc1	i	17	i	60	-28	1	70	54
Cn1c(-c2ccncc2)nc2ccccc21	i	2	i	-4	-6	0	.	.
CN1C(=O)CS(=O)c2ccc(C(=O)NCCC3=CCCCC3)cc21 (stereo not given)	i	33	i	48	0	1	3	12
OC(c1ccc(Cl)c(Cl)c1)c1ncc(-c2ccc(Cl)cc2)[nH]1 (stereo not given)	.	3	.	43	.	-5	.	.
Cc1ccc(NS(=O)(=O)c2ccc(C(=O)N3CCN(S(=O)(=O)c4ccccc4)CC3)cc2)cc1	i	-9	i	62	2	-2	47	22
O=C([C@@H]1C[C@H]1c1ccccc1)N1CC[C@H]2[C@H](CCCN2Cc2ccccc2)C1	.	12	.	.	.	.	.	.
CCN(CC)C(=O)C1CCCN(C(=O)c2cc(COc3ccc4ncccc4c3)on2)C1 (stereo not given)	i	27	i	37	0	-2	.	.
c1ccc(Cn2c(SC3CCCCC3)nnc2-c2cccnc2)cc1	.	20	.	.	.	.	.	.
Cc1ccccc1-c1nnn(CC(=O)Nc2ccc3c(c2)OCO3)n1	i	-10	i	4	2	-7	.	.
Cc1ccc2nc(N3CCN(c4ccccc4)CC3)c(C=O)c(=O)n2c1	i	-18	i	-31	4	-3	.	.
Cc1ccc(OCCNS(=O)(=O)c2ccc(N3CCCC3=O)cc2)cc1C	i	22	i	93*	6	-12	98*	85*
O=C(C[n+]1cccc2ccccc21)c1ccc([N+](=O)[O-])cc1	i	27	i	-14	2	-5	.	.
C#CCNC(=O)C[C@H]1C[C@@]2(C(=O)OC)C(=C[C@H](COCc3ccccc3)O[C@@H]2C)N(Cc2ccccc2)C1=O	.	-8	.	.	.	.	.	.
FC(F)Sc1ccc(NC(=S)N2CCN(c3ccccn3)CC2)cc1	.	7	.	61	.	-4	87*	45
O=C(NCc1cccc(C(F)(F)F)c1)c1[nH]c(C(F)(F)F)nc1-c1ccccc1	.	.	.	91*	.	.	59	27
Cc1ccc(S(=O)(=O)c2ccc([N+](=O)[O-])o2)cc1	.	17	.	66	.	9	92*	13
SMILES	CHT inh	COUP-TFII inh	CHT allo act	NR2E3 ag-1	NR2E3 ag-2	GalR3 antagonist	NR2E3 ag conf	GAL4-VP16 luc
OC(c1cc(-c2ccc(C(F)(F)F)cc2)nc(C(F)(F)F)c1)C1CCCCN1 (stereo not given)	i	-5	i	92*	-1	-13	59	48
CCCC1CCC2(CCC(=O)N2CCSc2ccccc2)CC1 (stereo not given)	.	-8	.	.	.	.	.	.
Cc1ccnc(NC(=O)Cc2ccc(-c3ccccc3)cc2)c1	i	-50	i	93*	2	-5	98*	-24
O=S(=O)(Nc1cc(Cl)ccc1-n1cncn1)c1cc(Br)ccc1Br	.	7	.	92*	0	-5	99*	85*
O=C(NCCc1nc2ccccc2n1CCOc1ccc2cccnc2c1)C1CCCCC1	.	12	.	.	.	.	.	.
COC(=O)c1cc(-c2ccccc2)c(=O)n2c1CCC2	.	-10	.	.	.	.	.	.
Fc1ccccc1-c1n[nH]c(=S)n1N=Cc1ccc(OCc2ccccc2)cc1	.	-19	.	.	.	.	.	.
C[C@H]1[C@@H](OC(=O)N2CCN(c3ccccc3)CC2)CC[C@@]23CCCN2C(=O)CCC[C@@H]13	.	-3	.	.	.	.	.	.
C=CCN1C(=O)[C@@H](CC(=O)N2CCOCC2)[C@]2(C(=O)OCC)CCCCC/C=C/12	.	6	.	.	.	.	.	.
O=S(=O)(Nc1ccccc1N1CCCCC1)c1ccc(Cl)s1	i	4	i	10	2	-8	.	.
COc1ccc(/C(C)=N\NC(=O)c2ccco2)cc1	.	-54	.	.	.	.	.	.
N=C1SCC(=O)N1c1ncc(Cc2ccccc2Cl)s1	.	-5	.	100*	.	-3	90*	26
O=C(CCCN1C(=O)S/C(=C\C=C\c2ccccc2)C1=O)Nc1ccc(C(=O)O)cc1	i	0	i	54	1	-6	8	58
CCOC(=O)N1CCN(C(=O)C[C@H]2C[C@@]3(C(=O)OC)C(=C[C@H](C4CCCC4)O[C@@H]3C)N(CCC3=CCCCC3)C2=O)CC1	.	-15	.	.	.	.	.	.
CCOC(=O)c1cnc2ccc(Cl)cc2c1N1CCN(C)CC1	i	-3	i	-15	8	0	.	.
Fc1ccc(-c2n[nH]c(=S)n2N=Cc2ccc(-c3ccccc3)cc2)cc1	.	2	.	.	.	.	.	.
CCc1ccc(CN(C)C(=O)c2cc(COc3ccc(-n4cncn4)cc3)on2)cc1	i	15	i	80*	2	-3	43	44
CCn1c(=O)cc(SCC(=O)Nc2ccc(C)cn2)c2ccccc21	i	-14	i	74*	-5	-4	95*	17
Cc1cc(C(=O)OCC(=O)Nc2ccc(F)cc2)c(C)o1	i	-19	i	74*	1	-2	-13	11
